HTRA1 inhibitor: blocks human HTRA1 serine peptidase | Q92743 | inhibition, % at 5.96 µM | recombinant HTRA1, FP-rhodamine activity-based probe, fluorescence polarization | 0.5% of 340,000 active; in the data active = inhibition above about 36%
ABHD4 inh: inhibits mouse alpha/beta hydrolase domain 4; Q8VD66; purified mABHD4, FP-Rh probe fluorescence polarization; inhibition, % at 8.92 µM; 0.54% of 370,000 active; AID 720543;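 active = inhibition exceeding the mean over every tested compound plus 3 SD, cut at about 30% in these data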
Target sequence (Q8VD66 whole entry, looked up, the tested form may be a part): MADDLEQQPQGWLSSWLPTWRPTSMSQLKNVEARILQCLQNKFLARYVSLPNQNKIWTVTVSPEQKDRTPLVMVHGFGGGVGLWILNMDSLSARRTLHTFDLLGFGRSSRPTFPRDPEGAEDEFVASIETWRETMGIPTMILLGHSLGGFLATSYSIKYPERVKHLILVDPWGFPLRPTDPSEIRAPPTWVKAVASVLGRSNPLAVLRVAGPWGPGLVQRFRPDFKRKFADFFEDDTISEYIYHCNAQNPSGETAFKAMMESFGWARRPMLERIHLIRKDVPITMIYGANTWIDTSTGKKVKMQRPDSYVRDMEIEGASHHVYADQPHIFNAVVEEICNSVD
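Assay system: Wild-type mouse ABHD4 protein | Medium: HEPES pH 7.0 buffer, 150 mM NaCl, 0.01% Pluronic F-127 | Incubation: Enzyme–compound pre-incubation 45 min, then probe 60 min, both 25 °C | Technique: Fluorescence polarization with parallel and perpendicular emission, 525/598 nm | Evaluation: % inhibition of FP-Rh probe binding versus controls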
SIAE primary: blocks human sialic acid acetylesterase; Q9HAT2; SIAE FP-Rh probe binding, fluorescence polarization; inhibition, % at 9.66 µM; 0.69% of 370,000 active; AID 1053197;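 active = inhibition above a cutoff: mean of compounds within the control limits plus 3 SD of those, cut at about 17% in these data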
TCR CD3 inh: human TCR-CD3 binding inhibition; TAMRA-labeled TCR probe fluorescence, biochemical; inhibition, % at 9.4 µM; 0.37% of 360,000 active; in the data active = inhibition above about 19%;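 also: recombinant mutant TCR 2C K166C tagged with TAMRA read by polarization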
ARNT-TACC3 inh: ARNT/TACC3 interaction disruption; AlphaScreen His-ARNT PAS-B/GST-TACC3 binding, luminescence; TACC3 fragment carries E629A point mutation; inhibition, % at 9.99 µM; 0.66% of 390,000 active; AID 623870;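 active = mean inhibition of replicates at least 50% and at least half of replicates each reaching 50%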
mABHD4 conf: confirmation of mouse ABHD4 inhibitors | shares compounds with ABHD4 inh | purified mABHD4, FP-Rh probe fluorescence polarization | inhibition, % at 8.92 µM | 55% of 1,800 active;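 active = mean inhibition across replicates above the hit cutoff set in the primary screen, cut at about 30% in these data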
SIAE inh conf: human SIAE inhibition, confirmation; shares compounds with SIAE primary; SIAE FP-Rh activity-based probe, fluorescence polarization; inhibition, % at 9.66 µM; 13% of 2,300 active;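 active = mean inhibition of the replicates above the hit cutoff set in the primary screen, cut at about 17% in these data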;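 also: inhibitors lower polarization as more probe stays unbound to SIAE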
Large screens that a line does not name were inactive (follow-up assays come after a bar, where shown); ! = not active in a repeat. The list is not random: actives were taken first. Their share in the collection is about 1.8%.

O=C1NN(c2cccc(Br)c2)C(=O)/C1=C\c1ccc(O)cc1	ABHD4 inh 37, SIAE primary 19 | mABHD4 conf 41 | SIAE inh conf inactive
COC(=O)c1ccc(CC(=O)c2c(C)cc(O)cc2O)o1	ABHD4 inh 38, SIAE primary 24 | mABHD4 conf inactive | SIAE inh conf inactive
O=C(Cc1ccccn1)NCC[C@H]1CC[C@H](NC(=O)Nc2ccc(Cl)cc2)[C@@H](CO)O1	none (no result: HTRA1 inhibitor, ABHD4 inh, SIAE primary, TCR CD3 inh)
N=C1S/C(=C\c2ccco2)C(=O)N1c1ccc2c(c1)OCO2	ABHD4 inh 34, SIAE primary 21 | mABHD4 conf inactive | SIAE inh conf inactive
Cc1ccc(NC(=O)CN2C(=O)S/C(=C/c3ccc(O)c([N+](=O)[O-])c3)C2=O)cc1C	ABHD4 inh 51, SIAE primary 25 | mABHD4 conf 63 | SIAE inh conf inactive
CC(C)NC(=O)c1cc(-c2cccs2)nc2ccccc12	none
O=C1N=c2ccccc2=C1c1sc(=S)n(NC(=O)c2ccccc2)c1O	ABHD4 inh 33, SIAE primary 23 | mABHD4 conf 42 | SIAE inh conf 31
Cc1ccc(S(=O)(=O)N[C@H]2CC[C@@H](CCn3cc(C4CCCCC4)nn3)O[C@@H]2CO)cc1	none (no result: HTRA1 inhibitor, ABHD4 inh, SIAE primary, TCR CD3 inh)
Cc1ccc(S(=O)(=O)Nc2ccc3c(c2)C(=O)N([C@H](C)CO)C[C@H](C)[C@H](CN(C)C(=O)Nc2ccc(C(F)(F)F)cc2)OCCCC[C@@H](C)O3)cc1	none (no result: HTRA1 inhibitor, ABHD4 inh, SIAE primary, TCR CD3 inh)
CCCCNc1c(-c2ccc(OC)c(SC(C)CC)c2)nc2cc(C)ccn12 (configuration not stated)	ABHD4 inh 44, SIAE primary 18! | mABHD4 conf 65 | SIAE inh conf inactive
C/C(=N\NC(=O)c1ccc(C)cc1C)c1ccc2c(c1)OCO2	none
C/C(=N/Nc1ccnc2cc(Cl)ccc12)c1ccc(N)cc1	ABHD4 inh 30, SIAE primary 23 (no result: ARNT-TACC3 inh) | mABHD4 conf 33 | SIAE inh conf inactive
CC(C)NC(=O)Nc1ccc2c(c1)CC(=O)N([C@H](C)CO)C[C@H](C)[C@H](CN(C)C(=O)Nc1ccc3c(c1)OCO3)O2	none (no result: HTRA1 inhibitor, ABHD4 inh, SIAE primary, TCR CD3 inh)
C[C@@H]1CN([C@H](C)CO)S(=O)(=O)c2ccc(-c3ccccc3)cc2O[C@H]1CN(C)C	none (no result: HTRA1 inhibitor, ABHD4 inh, SIAE primary, TCR CD3 inh)
Cc1ccc(S(=O)(=O)N(C(=O)c2ccco2)c2cc3sc(=O)oc3c3ccccc23)cc1	ABHD4 inh 50, SIAE primary 34 | mABHD4 conf inactive | SIAE inh conf inactive
c1ccc(-c2c[nH]c3[n+]2CCCCC3)cc1	SIAE primary 19 | SIAE inh conf inactive
COc1ccc(OCC(=O)Nc2cc(S(=O)(=O)N3CCCC3)ccc2OCC(F)(F)F)cc1	SIAE primary 40 | SIAE inh conf inactive
Nc1ccc2ccc(O)cc2c1	ABHD4 inh 40, SIAE primary 19 | mABHD4 conf 33 | SIAE inh conf inactive
O=C(N/N=C/c1ccc(OCc2ccccc2)cc1)c1ccncc1	none
COc1ccc(NC(=O)Nc2ccc3c(c2)C(=O)N([C@@H](C)CO)C[C@@H](C)[C@@H](CN(C)C(=O)CCC(F)(F)F)OCCCC[C@H](C)O3)cc1	none (no result: HTRA1 inhibitor, ABHD4 inh, SIAE primary, TCR CD3 inh)
COCC(=O)NNC(=O)c1ccccc1OC	none
Cc1ccc(C2CC(=O)Oc3cc(O)ccc32)cc1 (configuration not stated)	ABHD4 inh 55, SIAE primary 19 | mABHD4 conf 44 | SIAE inh conf inactive
COc1ccc(/C=N/NC(=O)c2cc3c(OC)ccc(OC)c3[nH]2)cc1O	ABHD4 inh 33, SIAE primary 24 | mABHD4 conf 47 | SIAE inh conf inactive
COC(=O)c1ccc(=O)c2nc3/c(=C/O)c(O)cc(=O)c3[nH]c12	HTRA1 inhibitor 61, ABHD4 inh 57, SIAE primary 47, TCR CD3 inh 140, ARNT-TACC3 inh 59 | mABHD4 conf 59 | SIAE inh conf 28
O=C(Cc1ccccc1)N1CC[C@H]2[C@H](CO)Nc3ccc(-c4ccccc4)cc3[C@H]21	none (no result: HTRA1 inhibitor, ABHD4 inh, SIAE primary, TCR CD3 inh)
Cc1noc(C)c1S(=O)(=O)Nc1ccc2c(c1)C(=O)N([C@@H](C)CO)C[C@@H](C)[C@H](CN(C)CC1CC1)O2	none (no result: HTRA1 inhibitor, ABHD4 inh, SIAE primary, TCR CD3 inh)
O=C(C[C@H]1C=C[C@@H](NS(=O)(=O)c2ccc(F)cc2)[C@H](CO)O1)NCCc1ccncc1	none (no result: HTRA1 inhibitor, ABHD4 inh, SIAE primary, TCR CD3 inh)
Oc1ccc2c(c1)OCC1(O)Cc3cc(O)c(O)cc3C21 (configuration not stated)	ABHD4 inh 110, SIAE primary active (no result: TCR CD3 inh) | mABHD4 conf 129 | SIAE inh conf active
C/C(=N\NC(=O)c1ccc(Cl)c(Cl)c1)c1ccccn1	none (no result: ARNT-TACC3 inh)
CNC(=O)CSc1nc2c([nH]c3ccccc32)c(=O)n1CCOC	none
COCc1cc(C)nc(SCC(=O)Nc2ccc3c(c2)OCCO3)c1C#N	none
Cc1ccc(S(=O)(=O)N(C)C[C@H]2OCCCC[C@H](C)Oc3ccc(NC(=O)Nc4c(C)noc4C)cc3C(=O)N([C@H](C)CO)C[C@@H]2C)cc1	none (no result: HTRA1 inhibitor, ABHD4 inh, SIAE primary, TCR CD3 inh)
Cc1noc(C)c1S(=O)(=O)N(C)C[C@@H]1Oc2ccc(NC(=O)Cc3ccccc3)cc2CC(=O)N([C@@H](C)CO)C[C@H]1C	none (no result: HTRA1 inhibitor, ABHD4 inh, SIAE primary, TCR CD3 inh)
Cc1cc(Br)cn2c(Cc3ccsc3)c(-c3ccccc3)nc12	none (no result: HTRA1 inhibitor, ARNT-TACC3 inh)
CC(=O)Nc1ccc(/C=N/Nc2nc3ccccc3[nH]2)cc1	none
Nc1ccc(C2=Nc3cccc4cccc(c34)N2)cc1	SIAE primary 24 | SIAE inh conf inactive
COc1ccc(N=C2NC(=O)S/C2=C\c2ccc(N(C)C)cc2)cc1	none
O=C(O)c1ccccc1NCc1cccnc1	none (no result: HTRA1 inhibitor, ARNT-TACC3 inh)
COc1ccc(OC)c(N/C(C)=C/C(=O)c2ccncc2)c1	ABHD4 inh 49, SIAE primary 21 | mABHD4 conf inactive | SIAE inh conf inactive
CCOc1ccc(S(=O)(=O)N(C(=O)c2ccco2)c2cc3sc(=O)oc3c3ccccc23)cc1	ABHD4 inh 42, SIAE primary 18 | mABHD4 conf inactive | SIAE inh conf inactive
NC(Cc1ccc(C(F)(F)F)cc1)c1csc(NC(=O)Nc2ccccc2)n1 (configuration not stated)	none (no result: HTRA1 inhibitor, ARNT-TACC3 inh)
C=CCNc1nc(Nc2ccc(OC)c(OC)c2)c2sc(-c3ccccc3)cc2n1	ABHD4 inh 42, SIAE primary 25 (no result: HTRA1 inhibitor, ARNT-TACC3 inh) | mABHD4 conf 51 | SIAE inh conf 33
C[C@H]1CN([C@@H](C)CO)S(=O)(=O)c2ccc(-c3ccc(F)cc3)cc2O[C@@H]1CN(C)C	none (no result: HTRA1 inhibitor, ABHD4 inh, SIAE primary, TCR CD3 inh)
O=C(Nc1ccc(F)cc1)N[C@H]1CC[C@H](CC(=O)N2CCOCC2)O[C@@H]1CO	none (no result: HTRA1 inhibitor, ABHD4 inh, SIAE primary, TCR CD3 inh)
C[C@@H]1CN([C@@H](C)CO)C(=O)c2cc(NC(=O)CCN3CCOCC3)ccc2O[C@@H]1CN(C)Cc1ccc2c(c1)OCO2	none (no result: HTRA1 inhibitor, ABHD4 inh, SIAE primary, TCR CD3 inh)
CCOC1=CC2=C(C(=O)C(Cl)=CC2=O)[C@@H]2CN(S(=O)(=O)c3ccc(C)cc3)[C@@H](c3ccccc3)[C@H]12	ABHD4 inh 89, SIAE primary 23 (no result: HTRA1 inhibitor, ARNT-TACC3 inh) | mABHD4 conf 101 | SIAE inh conf 18

High-throughput results as filed in PubChem.
